Results taken from ChEMBL document CHEMBL4152256, “Structure-activity relationship of new antimalarial 1-aryl-3-susbtituted propanol derivatives: Synthesis, preliminary toxicity profiling, parasite life cycle stage studies, target exploration, and targeted delivery” (Eur J Med Chem, 2018).
The source made the active and inactive calls. The rule behind the calls is not given here.

Key:
HSP90 = biological target: T1, HSP90 (Plasmodium falciparum 3D7, UniProt Q8IL32); test: (§1) Binding affinity to Plasmodium falciparum HSP90 nucleotide binding domain by SPR analysis
T1 sequence (Q8IL32 whole entry): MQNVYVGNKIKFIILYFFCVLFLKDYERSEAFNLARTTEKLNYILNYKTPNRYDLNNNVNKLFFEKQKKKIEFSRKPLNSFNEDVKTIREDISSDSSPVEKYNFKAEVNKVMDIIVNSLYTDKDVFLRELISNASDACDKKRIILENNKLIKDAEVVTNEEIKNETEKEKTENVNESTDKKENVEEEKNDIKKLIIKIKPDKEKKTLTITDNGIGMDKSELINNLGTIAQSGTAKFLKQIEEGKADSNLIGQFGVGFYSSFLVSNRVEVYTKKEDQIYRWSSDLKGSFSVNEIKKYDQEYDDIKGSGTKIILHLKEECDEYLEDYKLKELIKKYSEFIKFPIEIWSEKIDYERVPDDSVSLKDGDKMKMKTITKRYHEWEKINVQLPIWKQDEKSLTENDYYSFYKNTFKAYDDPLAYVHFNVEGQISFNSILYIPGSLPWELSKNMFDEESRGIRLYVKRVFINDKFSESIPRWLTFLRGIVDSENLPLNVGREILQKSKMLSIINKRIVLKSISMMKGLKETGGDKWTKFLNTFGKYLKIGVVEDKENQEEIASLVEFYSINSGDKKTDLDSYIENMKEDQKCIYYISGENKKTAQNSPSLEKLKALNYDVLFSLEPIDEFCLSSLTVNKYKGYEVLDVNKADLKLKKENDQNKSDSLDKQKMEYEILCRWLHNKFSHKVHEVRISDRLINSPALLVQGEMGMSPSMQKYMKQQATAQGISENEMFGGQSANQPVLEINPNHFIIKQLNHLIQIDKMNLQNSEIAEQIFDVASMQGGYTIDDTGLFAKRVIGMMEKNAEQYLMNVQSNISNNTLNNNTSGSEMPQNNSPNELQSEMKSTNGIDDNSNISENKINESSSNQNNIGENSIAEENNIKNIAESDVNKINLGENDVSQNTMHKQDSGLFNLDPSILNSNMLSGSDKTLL
Outline: (§2)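 Purified PfHsp90 and PfGRP94 nucleotide-binding domains were amine-coupled to a CM5 chip (3000 and 7000 RU, respectively), with a blank reference surface. Seven compound concentrations (0.4 nM–1 mM) were injected in triplicate at 30 µL/min, 25 °C, in random order. Running buffer: 10 mM HEPES pH 7.4, 150 mM NaCl, 0.005% P20, 1% DMSO, 2 mM MgCl2. Kd came from double-referenced sensorgrams.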

[1] = biological target: T2, HSP90 (Plasmodium falciparum 3D7) (UniProt Q8IL32); test: Binding affinity to Plasmodium falciparum HSP90 nucleotide binding domain at 0.5 mM by SYPRO orange dye based DSF analysis
T2 sequence (whole entry): T1 sequence (Q8IL32 whole entry)
Outline: (§3)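 Recombinant P. falciparum Hsp90 or GRP94 nucleotide-binding domain (0.05–0.2 mg/mL, optimized per protein) in 25 mM HEPES pH 7.5, 250 mM NaCl. Compound final concentration was 0.5 mM, with SYPRO Orange at 1:1000. Samples were heated from 18 to 90 °C at 1 °C/min. Tm was taken as the Boltzmann-fit inflection point. ΔTm = Tm with ligand minus Tm without, and shifts beyond ±1 °C were counted significant.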

[2] = (§4) Binding affinity to Plasmodium falciparum GRP94 nucleotide binding domain by SPR analysis; outline: as §2
Plasmodium falciparum [3] = test: Binding affinity to Plasmodium falciparum GRP94 nucleotide binding domain at 0.5 mM by SYPRO orange dye based DSF analysis; outline: as §3
Plasmodium berghei [4] = test: Antiplasmodial activity against GFP-fused Plasmodium berghei in Anopheles stephensi mosquitoes feeded on blood from infected mouse at 100 mg/kg, ip pretreated for 1.5 hrs followed by blood feeding of mosquito assessed as reduction in infection of mosquito and measured at 8 days post mosquitoes infection by fluorescence microscopic method relative to control; format: functional; set-up: scale not given: the % may be the effect or the level left
Outline: (§5)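 Mice (two per group) infected ip with 200 µL PbGFP-infected RBCs (3000 parasites/µL); gametocytes checked at day 4. Compound given ip at 100 mg/kg in DMSO 1.5 h before A. stephensi fed 1 h on mice at 1% gametocytaemia. Untreated and DMSO-treated mice as controls. After 8 days, 30 mosquitoes per group dissected; midgut oocysts counted by fluorescence microscopy; inhibition relative to control oocyst numbers (100%).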

[5] = biological target: T2, HSP90 (Plasmodium falciparum 3D7); test: as §1; outline: as §2
[6] = Selectivity index, ratio of CC50 for human HepG2A16 cells to IC50 for GFP-fused Plasmodium berghei sporozoites infected in human HepG2A16 cells; format: toxicity, cell-based; conditions: read-out: Ratio CC50/IC50
Outline: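 HepG2-A16 cells were grown at 3 × 10^4 per well on collagen and infected with GFP P. berghei sporozoites (5 × 10^3 to 1 × 10^4 per well) from A. stephensi salivary glands. Compounds were added at infection, from 10 µg/mL top plus seven serial dilutions, and refreshed at 3 h and then every 24 h. After 40 h at 37 °C, EEFs were methanol-fixed, anti-Hsp70 immunolabelled and counted by high-content imaging. SI = HepG2 CC50 / liver-stage IC50.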

[7] = Selectivity index, ratio of CC50 for human primary hepatocytes to IC50 for Plasmodium falciparum FCR-3 sporozoites infected in human primary hepatocytes; format: toxicity, cell-based; conditions: read-out: Ratio CC50/IC50
Outline: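 Primary human hepatocytes were plated at 8 × 10^4 per well on collagen and infected with P. falciparum sporozoites (2.5 × 10^4 per well). Compounds were given at infection from 10 µg/mL plus seven dilutions, refreshed every 24 h, for 8 days. EEFs were read by Hsp70 immunostaining. […] Two independent experiments were run.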

Plasmodium falciparum [8] = test: Antiplasmodial activity against Plasmodium falciparum FCR-3 sporozoites infected in human primary hepatocytes treated simultaneously with infection by DAPI staining based HCS analysis; format: functional, organism-based, FCR-3/Gambia; conditions: Plasmodium falciparum, FCR-3/Gambia; read-out: IC50
[9] = Selectivity index, ratio of CC50 for human HepG2A16 cells by MTT assay to IC50 for multidrug-resistant Plasmodium falciparum FCR-3; format: toxicity
Outline: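 HepG2-A16 human hepatoma cells were tested by MTT viability assay to give CC50. Blood-stage activity was measured against the multidrug-resistant P. falciparum FCR-3 strain by [3H]-hypoxanthine incorporation to give IC50. SI = CC50 HepG2 / FCR-3 IC50.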

Plasmodium berghei [10] = test: Antiplasmodial activity against GFP-fused Plasmodium berghei sporozoites infected in human HepG2A16 cells treated simultaneously with infection by fluorescence microscopic analysis; format: functional, organism-based; conditions: Plasmodium berghei, HepG2A16; read-out: IC50
Outline: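 HepG2-A16 cells (3 × 10^4/well, collagen-coated) infected with PbGFP sporozoites (5 × 10^3 to 1 × 10^4/well) and treated at the same time. Top concentration 10 µg/mL in DMEM, seven serial dilutions. Medium and compound renewed at 3 h and every 24 h. After 40 h at 37 °C: methanol fixation, anti-Plasmodium Hsp70 immunolabeling, Alexa 594 secondary, DAPI; high-content imaging.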

Plasmodium berghei [11] = test: Antiplasmodial activity against GFP-fused Plasmodium berghei in Anopheles stephensi mosquitoes feeded on blood from infected mouse at 100 mg/kg, ip pretreated for 1.5 hrs followed by blood feeding of mosquito assessed as reduction in number of oocysts in mosquito midgut and measured at 8 days post mosquitoes infection by fluorescence microscopic method relative to control; format: functional; set-up: scale not given: the % may be the effect or the level left; outline: as §5
Plasmodium falciparum [12] = test: as §4; outline: as §2
[13] = Cytotoxicity against human primary hepatocytes after 48 hrs by MTT assay; format: cell-based, Hepatocyte
Outline: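 Primary human hepatocytes seeded at 2 × 10^5/well and grown 24 h at 37 °C, 5% CO2. Compound dilutions added in triplicate for 48 h. MTT (2 mg/mL) added for 4 h, then DMSO for 20 min; absorbance read at 550 nm. Untreated and diluent controls included; CC50 calculated.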

[14] = Cytotoxicity against human HepG2A16 cells by MTT assay; format: cell-based
Outline: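 MTT viability assay on HepG2-A16 cells, giving CC50 values.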

Plasmodium falciparum [15] = test: Antiplasmodial activity against multidrug-resistant Plasmodium falciparum FCR-3 by [3H]-hypoxanthine incorporation assay; format: functional, organism-based, FCR-3/Gambia
Outline: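 Blood-stage P. falciparum 3D7 and FCR-3 were tested by a modified [3H]-hypoxanthine incorporation assay. Chloroquine was the reference in all runs.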

Plasmodium berghei [16] = test: Antiplasmodial activity against Plasmodium berghei ANKA infected in mouse assessed as inhibition of parasitemia at 3 mg/kg/day, po for 4 consecutive days starting from 2 hrs post infection by MSF assay relative to control; format: functional
Outline: (§6)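 Swiss male mice (20 ± 2 g) infected ip with 10^7 P. berghei ANKA parasitized cells (day 0). Five per group dosed orally 2 h after infection and daily on days 0–3. Test compounds at 50 mg/kg/day in water:DMSO; chloroquine diphosphate at 3 mg/kg/day; vehicle controls. Parasitemia measured on day 4 by MSF assay; survival checked daily.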

[17] = Drug encapsulation in liposomes assessed as encapsulation efficiency in citrate/phosphate buffered measured after ultracentrifugation using compound addition to preformed liposomes by UV/Vis spectroscopy relative to untreated control; format: physicochemical; conditions: artificial membrane
Outline: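 Compound loaded into DSPC:cholesterol:DSPE-PEG2000-Mal:DOPE-Rho (84.5:10:5:0.5) liposomes using a citrate (pH 4.0)/PBS pH gradient. Drug measured by UV/vis after SDS disruption at each step: citrate liposomes, after buffer exchange to PBS (chloroquine added to preformed liposomes here), and after ultracentrifugation. Encapsulation efficiency = % of drug that is encapsulated out of total drug in the sample.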

Plasmodium falciparum [18] = test: Antiplasmodial activity against Plasmodium falciparum D6 after 72 hrs by MSF assay; format: functional, organism-based; conditions: D6, 72 h
Outline: (§7)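 D6 and C235 strains from the Walter Reed Army Institute of Research were tested by the Malaria SYBR Green-I fluorescence assay.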

Plasmodium berghei [19] = test: Antiplasmodial activity against Plasmodium berghei ANKA infected in mouse assessed as inhibition of parasitemia at 50 mg/kg/day, po for 4 consecutive days starting from 2 hrs post infection by MSF assay relative to control; format: functional; outline: as §6
[20] = Selectivity index, ratio of GI50 for African green monkey vero cells to IC50 for multidrug-resistant Plasmodium falciparum FCR-3; format: toxicity; conditions: read-out: Selectivity Index
Plasmodium falciparum [21] = test: Antiplasmodial activity against multidrug-resistant Plasmodium falciparum C235 after 72 hrs by MSF assay; format: functional, organism-based; conditions: C235, 72 h; outline: as §7
Plasmodium berghei [22] = test: Antiplasmodial activity against Plasmodium berghei ANKA infected in Swiss mouse assessed as reduction in parasitemia at 50 mg/kg/day, po for 4 consecutive days by Giemsa staining based assay relative to control; format: functional; set-up: scale not given: the % may be the effect or the level left
Plasmodium berghei [23] = test: Antiplasmodial activity against Plasmodium berghei ANKA infected in mouse assessed as mouse survival time at 3 mg/kg/day, po for 4 consecutive days starting from 2 hrs post infection by MSF assay; format: functional
Outline: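 Swiss male mice (20 ± 2 g) infected i.p. with 10^7 P. berghei ANKA parasitized cells in 0.1 mL 0.9% saline (day 0). Oral dosing began 2 h post-infection and continued daily on days 0–3, five mice per batch. Test drugs were given at 50 mg/kg/day in water:DMSO and chloroquine diphosphate at 3 mg/kg/day; a vehicle control was included. Survival was checked daily, and parasitemia was read on day 4 by modified MSF assay.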

[24] = Plasmodium falciparum, FCR-3/Gambia, 3 h

Compound	Activity [1]	Activity (Plasmodium falciparum [3])	selectivity ratio [6]	selectivity ratio [7]	IC50 (Plasmodium falciparum [8]) [µM]	IC50 (Plasmodium berghei [10]) [µM]	CC50 at 48 h [13] [µM]	CC50 ([14]; HepG2A16 cells) [µM]	other results
CC(C)NCC(O)Cn1c2ccc(Cl)cc2c2cc(Cl)ccc21 (stereo unspecified)	inactive	inactive	–	–	–	–	–	–	Kd (HSP90): 0.007 µM; Kd [2]: 4480 µM
O=[N+]([O-])c1ccc(N2CCC(NCCC(O)c3ccc(F)cc3)CC2)c(C(F)(F)F)c1 (stereo unspecified)	inactive	inactive	0.6	11.4	1.71	18.2	19.5	10.4	Activity (Plasmodium berghei [4]): 24%; Activity [5]: inactive; selectivity ratio ([9]; HepG2A16 cells, read-out: Ratio CC50/IC50): 22; Activity (Plasmodium berghei [11]): 70%; Activity (Plasmodium falciparum [12]): inactive; IC50 (Plasmodium falciparum [15]; [24]): 0.48 µM
CCN(CC)CCCC(C)Nc1ccnc2cc(Cl)ccc12.O=P(O)(O)O.O=P(O)(O)O (stereo unspecified) [CHLOROQUINE PHOSPHATE]	–	–	–	–	–	–	–	–	inhibition in vivo at 3 mg/kg/day (Plasmodium berghei [16]): 88.5%; Activity [17]: 95.8%
O=[N+]([O-])c1ccc(N2CCC(NCCC(O)c3ccc(F)c4ccccc34)CC2)c(C(F)(F)F)c1 (stereo in doubt; 8)	–	–	0.5	7.3	1.79	12.1	13.1	–	IC50 (Plasmodium falciparum [18]): 0.11 µM; inhibition in vivo at 50 mg/kg/day (Plasmodium berghei [19]): 96.4%; Ratio CC50/IC50 [9]: 38; selectivity ratio [20]: 37; IC50 (Plasmodium falciparum [21]): 0.13 µM; Activity (Plasmodium berghei [22]): 98%; CC50 [14]: 5.7 µM; IC50 (Plasmodium falciparum [15]): 0.15 µM
CCN(CC)CCCC(C)Nc1ccnc2cc(Cl)ccc12 (stereo unspecified) [CHLOROQUINE]	–	–	–	–	–	–	–	137	MSD (Plasmodium berghei [23]): 11 days
COc1cc(NC(C)CCCN)c2ncccc2c1 (stereo unspecified) [PRIMAQUINE]	–	–	32.9	135	0.4	3.65	54	120	IC50 (Plasmodium falciparum [15]; [24]): 1.18 µM
OC(CN1CCN(Cc2ccccc2)CC1)Cn1c2ccc(Cl)cc2c2cc(Cl)ccc21 (stereo unspecified)	inactive	inactive	–	–	–	–	–	–	Kd (HSP90): 0.027 µM; Kd [2]: 0.017 µM
